Assay results from the RNAGym collection of RNA variant scans (doi:10.1101/gad.245936.114).
Variants at the floor of the assay were thinned out.

B1: tRNA (parent)
chain: CUCUCGGUAGCCAAGUUGGUUUAAGGCGCAAGACUUUAAUUUAUCACUACGAAAUCUUGAGAUCGGGCGUUCGACUCGCCCCCGGGAGAUUUUUUCCUCGAGCAA

Variants of: B1
Test: nonsense suppression (GFP-seq) (ratio to wild type); higher = more function; SUP4oc tRNA, yeast GFP reporter sort-seq
How it was run: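 To measure nonsense suppression, tRNA variants from a library carrying ~3% random mutations were integrated into the yeast genome alongside RFP and a GFP ochre reporter under galactose control. Growth took place in raffinose/galactose medium supplemented with 80 mg/L adenine, followed by sorting into GFP/RFP bins and Illumina sequencing of each bin (phred ≥30). For each variant with ≥100 reads and ≥30 cells, the bin median GFP/RFP values were weighted by its estimated cell share per bin and referenced to the unmutated parent tRNA.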

Variant | nonsense suppression
CUCUAGUUAGCCAAGUUGGGUUAAGGCGCAAGACUUUAAUUUAUCACUACGAAAUCUUGAGAUCGGGCGUUCGUCUCGCCCCCGGGAGAUUUUUUCCUCGAGCAA [C5A G7U U20G A74U] | ≤ 0.026
CUCUAGGUAGCCAAGUUGCUUUAAGGCGCAAGACUUUAAUUUAUCACUACGAAAUCUUGAGGUCGGGCGUUCGACUCGCCCCCGGGAGAUUUUUUCCUCGAGCAA [C5A G19C A62G] | ≤ 0.026
CUCGCGGUAGCCAAGUUGGUUUAAGGCGCAAGACUUUAAUUUAUCACUACGAAAUCUUGAGAUCGGGCGUUCUACUCGCCCCCGGGAGAUUUUUUCCUCGAGCAA [U4G G73U] | 0.0898
CUCGCGGUAGCCAAGUUGGUUUAAGGCGCAAGACUUUAAUUUAUCACUACGAAAUCUUGAGAUCGGGCGUUCCACUCGCCCCCGGGAGAUUUUUUCCUCGAGCAA [U4G G73C] | 0.0291
CUCGCGGUAGCCAAGUCGGUUUAAGGCGCAAGACUUUAAUUUAUCACUACGAAAUCUUGAGAUCGGGCGUUCGACUCGCCCCCGGGAGAUUUUUUCCUCGAGCAA [U4G U17C] | 0.45
CUCGCGGUAGCCAAGUUGGUUUAAGGCGCAAGACUUUAAUUUAUCACUACGAAAUCUUGAGAUCGGGCGUACGACUCGCCCCCGGGAGAUUUUUUCCUCGAGCAA [U4G U71A] | 0.0967
CUCGCGGUAGCCAAGUUGGUUUAAGGCGCAAGACUUUAAUUUAUCACUACGAAAUCUUGAGAUCGGGCGUUCGACACGCCCCCGGGAGAUUUUUUCCUCGAGCAA [U4G U76A] | 0.109
CUCUAGGUAGCCAAGUUGGUUUAAGGCGCAAGACUUUAAUUUAUCACUACGAAAUCUUCAGAUCGGGCGUUCGACUCGCCCCCGGGAGAUUUUUUCCUCGAGCAA [C5A G59C] | ≤ 0.026
CUCGCGGUAGCCAAGUUGGUUUAAGGCGCAAGACUUUAAUUUAUCACUACGAAAUCUUGAAAUCGGGCGUUCGAAUCGCCCCCGGGAGAUUUUUUCCUCGAGCAA [U4G G61A C75A] | 0.558
CUCUAGGUAGCCAAGUUGGUUUAAGGCGCAAGACUUUAAUUUAUCACUACGAAAUCUUGAGAUCGGGCGUUCGACUCACCCCCGGGAGAUUUUUUCCUCGAGCAA [C5A G78A] | 0.0335
CUCUAGGUAGCCAAGUUGGUUUAAGGCGCAAGACUUUAAUUUAUCACUACGAAAUCUUGAGAUCGGGCGUUCGACUCCCCCCCGGGAGAUUUUUUCCUCGAGCAA [C5A G78C] | ≤ 0.026
CUCUAGGUAGCCAAGUUGGUUUAAGGCGCAAGACUUUAAUUUAUCACUACGAAAUCUUGAGAUCGGGCGUUCGACUCUCCCCCGGGAGAUUUUUUCCUCGAGCAA [C5A G78U] | 0.0303
CUCUAGGUAGCCAAGUUGGUUUAAGGCGCAAGACUUUAAUUUAUCACUACGAAAUCUUGAGAUAGGGCGUUCGACUAGCCCCCGGGAGAUUUUUUCCUCGAGCAA [C5A C64A C77A] | ≤ 0.026
CUCGCGGUAGCCAAGUUGGAUUAAGGCGCAAGACUUUAAUUUAUCACUACGAAAUCUUGAGAUCGGGCGUUCGACUCGCCCCCGGGAGAUUUUUUCCUCGAGCAA [U4G U20A] | 0.0644
CUCGCGGUAGCCAAGUUGGGUUAAGGCGCAAGACUUUAAUUUAUCACUACGAAAUCUUGAGAUCGGGCGUUCGACUCGCCCCCGGGAGAUUUUUUCCUCGAGCAA [U4G U20G] | 0.834
CUCUAGGUAGCCAAGUUGGUUUAAGGGGCAAGACUUUAAUUUAUCACUACGAAAUCUUGAGAUCGGGCGUUCAACUCGCCCCCGGGAGAUUUUUUCCUCGAGCAA [C5A C27G G73A] | ≤ 0.026
CUCUAGGUAGCCAAGUUGUUUUAAGGCGCAAGACUUUAAUUUAUCACUACGAAAGCUUGUGAUCGGGCGUUCGACUCGCCCCCGGGAGAUUUUUUCCUCGAGCAA [C5A G19U U55G A60U] | ≤ 0.026
CUCUAGGUAGCCAAGUUUGUUUAAGGCGCAAGACUUUAAUUUAUCACUACGAAAUCUUGAGAUCGGGCGUUCGACCCGCCCCCGGAAGAUUUUUUCCUCGAGCAA [C5A G18U U76C G86A] | ≤ 0.026
CUCUAGGUAGCCAAGUUGGUUUAAGGCGCGAGACUUUAAUUUAUCACUACGAAAUCUUGAGAUCGGGCGUUCGACUCGCCCCCGGGAGAUUUUUUCCUCGAGCAA [C5A A30G] | 0.0272
CUCGCGGUAGCCAAGUUGGUUUAAGGCGCAAGACUUUAAUUUAUCACUACGAAAUCGUGUGAUCGGGCGUUCGACUCGCCCCCGGGAGAUUUUUUCCUCGAGCAA [U4G U57G A60U] | ≤ 0.026
CUCGCGGAAGCCAAGUUGGUUUAAGGCGCAAGACUUUAAUUUAUCACUACGAAAUCUUGAGAUCGGGCGUUCGACUCGCCCCCGGGAGAUUUUUUCCUCGAGCAA [U4G U8A] | ≤ 0.026
CUCUAGGUAGCCAAGUUGGUUUAUGGCGCAAGACUUUAAUUUAUCACUACGAAAUCUUGAGAUCGAGCGUUCGACUCGCCCCCGGGAGAUUUUUUCCUCGAGCAA [C5A A24U G66A] | ≤ 0.026
CUCUAGGUAGCCAAGUUGGUUUAAGGCGCACGACUUUAAUUUAUCACUACGAAAUCUUGAGAUCGGGCGUUCGACUCGCCCCCGGGAGAUUUUUUCCUCGAGCAA [C5A A31C] | ≤ 0.026
CUCUAGGUAGCCAAGUUGGUUUAAGGCGCAAGACUUUAAUUUAUCACUACGAAAUCUUGGGAUCGGGCGUUCGACUCGCCCCCGGGAGAUUUUUUCCUCGAGCAA [C5A A60G] | 0.0265
CUCUAGGUAGCCAAGUUGGUUUAAGGCGCAAGACUUUAAUUUAUCACUACGAAAUCUUGCGAUCGGGCGUUCGACUCGCCCCCGGGAGAUUUUUUCCUCGAGCAA [C5A A60C] | 0.0331
CUCGCGGUAGCCAAGUUCGUUUAAGGCACAAGACUUUAAUUUAUCACUACGAAAUCUUGAGAUCGGGCGUUCGGCUCGCCCCCGGGAGAUUUUUUCCUCGAGCAA [U4G G18C G28A A74G] | ≤ 0.026
CUCUAGGUAGCCAAGUUGGUUUACGGCGCAAGACUUUAAUUUAUCACUACGAAAUCUUGAGAUCGGGCGUUCGACUCGCCCCCGGGAGAUUUUUUCCUCGAGCAA [C5A A24C] | 0.0269

Variant | nonsense suppression
CUCUAGGUCGCCAAGUUGGUUUAGGGCGCAAGACUUUAAUUUAUCACUACGAAAUCUUGAGAUCGGGCGUUCGACUCGCCCCCGAGAGAUUUUUUCCUCGAGCAA [C5A A9C A24G G85A] | ≤ 0.026
CUCUAGUUAGCCAAGUCGGUUUAAGGCGCAAGACUUUAAUUUAUCACUACGAAAUCUUGAGAUCGGGCGUUCGACUCGCCCCCGGGAGAUUUUUUCCUCGAGCAA [C5A G7U U17C] | ≤ 0.026
CUCGCGGUAGCCAAGCUGGUUUAAGGCGCAAGACUUUAAUUUAUCACUACGAAAUCUUGAGAUCGGGCGUUCGACUCGCCCCCGGGAGAUUUUUUCCUCGAGCAA [U4G U16C] | 0.882
CUCUAGGUAGCCAGGUUGGUUUAAGGCGCAAGACUUUAAUUUAUCACUACGAAAUCUUGAGAUCGGGCGUUCGACUCGCCCCCGGGAGAUUUUUUCCUCGAGCAA [C5A A14G] | ≤ 0.026
CUCGCGGUAGCCAAGUUGGCUUAAGGCGCAAGGCUUUAAUUUAUCACUACGAAAUCUUGAGAUCGGGCGUUCGACUCGCCCCCGGGAGAUUUUUUCCUCGAGCAA [U4G U20C A33G] | 0.0309
CUCGCGGUAGCCAAGUUGGUUGAAGGCGCAAGACUUUAAUUUAUCACUACGAAAUCUUGAGAUCGGGCGUUCGACUCGCCCCCGGGAGAUUUUUUCCUCGAGCAA [U4G U22G] | 0.492
CUCGCGGUAGCCAAGUUGGUUAAAGGCGCAAGACUUUAAUUUAUCACUACGAAAUCUUGAGAUCGGGCGUUCGACUCGCCCCCGGGAGAUUUUUUCCUCGAGCAA [U4G U22A] | 0.216
CUCUAGGUAGCCAAGUUGGUUUAAGGCGCUAGACUUUAAUUUAUCACUACGAAAUCUUGAGAUCGGGAGUUCGACUCGCCCCCGGGAGAUUUUUUCCUCGAGCAA [C5A A30U C68A] | ≤ 0.026
CUCUAGGUAGCCAAGUUGGUUUCAGGCGCAGGACUUUAAUUUAUCACUACGAAAUCUUGAAAUCGGGCGUUCGACUCGCCCCCGGGAGAUUUUUUCCUCGAGCAA [C5A A23C A31G G61A] | ≤ 0.026
CUCGCGGUAGCCAAGUUGGUUUAAGGCGCAAGACUUUAAUUUAUCACUACGAAAUCUUGAGAUCGGGCGUUCGACUCUCCCCCGGGAGAUUUUUUCCUCGAGCAA [U4G G78U] | 0.0997
CUCGCGGUAGCCAAGUUGGUUUAAGGCGCAAGACUUUAAUUUAUCACUACGAAAUCUUGAGAACGGGCGUUCGACUCGCCCCCGGGAGAUUUUUUCCUCGAGCAA [U4G U63A] | 0.199
CUCGCGGUAGCCAAGUGGGUUUAAGGCGCAAGACUUUAAUUUAUCACUACGAAAUCUUGAGAUCGGGCAUUCGACUCGCCCCCGGGAGAUUUUUUCCUCGAGCAA [U4G U17G G69A] | ≤ 0.026
CUCGCGGUAGCCAAGUUGGUUUAAGGCGCAAGACUUUAAUUUAUCACUACGAAAUCUUGAGAUCGGGCGUUCGACUCGCCCCCGCGAGAUUUUUUCCUCGAGCAA [U4G G85C] | 0.813
CUCGCGGUAGCCAAGUUGGGUAAAGGCGCAAGACUUUAAUUUAUCACUACGAAAUCUUGAGAUCGGGCGUUCGACUCGCCCCCGGGAGAUUUUUUCCUCGAGCAA [U4G U20G U22A] | 0.21
CUCUAGGUAGCCAUGUUGGUUUAAGGCGCAAGCCUUUAAUUUAUCACUACGAAACCUUGAGAUCGGGCGUUCGACUCGCCCCCGGGAGAUUUUUUCCUCGAGCAA [C5A A14U A33C U55C] | ≤ 0.026
CUCUAGGAAGCCAAGUUGGUUUAAGGCGCAAGACUUUAAUUUAUCACUACGAAAUCUUGAGAUCGGGCGUUCGACUCGCCCCCGGGAGAUUUUUUCCUCGAGCAA [C5A U8A] | ≤ 0.026
CUCUAGGCAGCCAAGUUGGUUUAAGGCGCAAGACUUUAAUUUAUCACUACGAAAUCUUGAGAUCGGGCGUUCGACUCGCCCCCGGGAGAUUUUUUCCUCGAGCAA [C5A U8C] | ≤ 0.026
CUCGCGGUAGCCAAGUUGGUUUAAGGCGCAAGACUUUAAUUUAUCACUACGAAAUCUUGAGAUCGAGCGUUCGACUCGCCCCCGGGAGAUUUUUUCCUCGAGCAA [U4G G66A] | 0.0774
CUCGCGGUAGCCAAGUUGGUUUAAGGCGCAAGACUUUAAUUUAUCACUACGAAAUCGUGAGAUCGGGCGUUCGACUCGCCCCCGGGAGAUUUUUUCCUCGAGCAA [U4G U57G] | 0.0369
CUCGCGGUAGCCAAGUUGGUUUAAGGCGCAAGACUUUAAUUUAUCACUACGAAAUCUUAAGAUCGGGCGUUCGACUCGCCCCCGGGAGAUUUUUUCCUCGAGCAA [U4G G59A] | 0.0506
CUCGCGGUAGCCAAGUUCGUUUAGGGCGCAAGACUUUAAUUUAUCACUACGAAAUCUUGACAUCGGGCGUUCGACUCGCCACCGGGAGAUUUUUUCCUCGAGCAA [U4G G18C A24G G61C C81A] | 0.057
CUCGCGGUAGCCAAGUUGGUUUAAGGCGCAAAGCUUUAAUUUAUCACUACGAAAUCUUGAGAUCGGGCGUUCGACUCGCCCCCGGGAGAUUUUUUCCUCGAGCAA [U4G G32A A33G] | ≤ 0.026
CUCUAGGUAGCCAAAUUGGUUUAAGGCGCAAGGCUUUAAUUUAUCACUACGAAAUCUUGAGAUCGGGCGUUCGACUCGCCCCCGGGAGAUUUUUUCCUCGAGCAA [C5A G15A A33G] | ≤ 0.026
CUCUAGGUAGCCAAGUUGGUUUAAGGCGCAAGACUUUAAUUUAUCACUACGAAAUCUUGACAUCGGGCGUUCGACUCGCCCCCGGGAGAUUUUUUCCUCGAGCAA [C5A G61C] | 0.0329
CUCGCGGUAGCCAAGUUGGUUUAAGGCGCAAGACUUUAAUUUAUCACUACGAAAUCUUGAAAUCGGGCGUUCGACUCGCCCCCGGGAGAUUUUUUCCUCGAGCAA [U4G G61A] | 0.189
CUCGCGGUAGCCAAGUUGGUUUAAGGCGCAAGACUUUAAUUUAUCACUACGAAAUCUUGAUAUCGGGCGUUCGACUCGCCCCCGGGAGAUUUUUUCCUCGAGCAA [U4G G61U] | 0.804
CUCUAGGUAGCCCAGUUGGUUUAAGGCGCAAGACUUUAAUUUAUCACUACGAAAUCUAGAGAUCGGGCGUUCGACUCGCCACCGGGAGAUUUUUUCCUCGAGCAA [C5A A13C U58A C81A] | ≤ 0.026
